# Experimental data from ChEMBL document CHEMBL1127698, “Matrix metalloproteinase inhibitors containing a (carboxyalkyl)amino zinc ligand: modification of the P1 and P2' residues” (J Med Chem, 1994).
# Experiments:
# Stromelysin-1 = Stromelysin-1 (Homo sapiens, UniProt P08254); assay: Activity against human stromelysin (MMP-3).
# Procedure, shortened: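 Fluorogenic stromelysin assay: human enzyme 10 nM in pH 7.6 Tris buffer (200 mM NaCl, 5 mM CaCl2, 20 μM ZnSO4, 0.05% Brij 35). Inhibitors ran from 10 000 to 0.057 nM in 3-fold steps. Ki came from % inhibition vs log[inhibitor], with substrate far below Km.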
# [1] = biological target: Matrix metalloproteinase-9 (Homo sapiens, UniProt P14780); assay: Activity against human gelatinase (MMP-9).
# Chain of Matrix metalloproteinase-9 (P14780 whole entry): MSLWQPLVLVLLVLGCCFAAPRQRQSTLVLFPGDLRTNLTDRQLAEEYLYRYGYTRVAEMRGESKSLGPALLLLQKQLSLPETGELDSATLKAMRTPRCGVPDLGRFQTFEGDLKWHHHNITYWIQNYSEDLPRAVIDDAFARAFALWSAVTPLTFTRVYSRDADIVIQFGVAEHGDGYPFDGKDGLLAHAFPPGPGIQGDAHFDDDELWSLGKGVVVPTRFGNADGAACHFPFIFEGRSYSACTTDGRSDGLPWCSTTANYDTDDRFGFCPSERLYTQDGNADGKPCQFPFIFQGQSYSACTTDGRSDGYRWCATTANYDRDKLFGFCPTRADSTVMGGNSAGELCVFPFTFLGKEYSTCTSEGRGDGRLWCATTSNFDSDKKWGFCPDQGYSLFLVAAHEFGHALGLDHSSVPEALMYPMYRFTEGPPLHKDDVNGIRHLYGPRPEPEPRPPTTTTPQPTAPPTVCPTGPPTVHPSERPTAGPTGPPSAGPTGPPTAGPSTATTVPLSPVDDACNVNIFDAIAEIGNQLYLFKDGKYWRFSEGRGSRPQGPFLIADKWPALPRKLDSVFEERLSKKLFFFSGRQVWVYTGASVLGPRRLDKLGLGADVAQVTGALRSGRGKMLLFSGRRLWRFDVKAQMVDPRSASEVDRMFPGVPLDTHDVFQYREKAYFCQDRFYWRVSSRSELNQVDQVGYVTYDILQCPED
# Procedure, shortened: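 Human gelatinase at 1 nM in pH 7.6 Tris buffer (200 mM NaCl, 5 mM CaCl2, 20 μM ZnSO4, 0.05% Brij 35), with inhibitors at 3-fold dilutions from 10 000 to 0.057 nM. Ki came from % inhibition vs log concentration, with substrate far below Km.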
# Interstitial collagenase = biological target: T1, Interstitial collagenase (Homo sapiens, UniProt P03956); assay: Activity against human collagenase (MMP-1).
# T1 sequence (P03956 whole entry): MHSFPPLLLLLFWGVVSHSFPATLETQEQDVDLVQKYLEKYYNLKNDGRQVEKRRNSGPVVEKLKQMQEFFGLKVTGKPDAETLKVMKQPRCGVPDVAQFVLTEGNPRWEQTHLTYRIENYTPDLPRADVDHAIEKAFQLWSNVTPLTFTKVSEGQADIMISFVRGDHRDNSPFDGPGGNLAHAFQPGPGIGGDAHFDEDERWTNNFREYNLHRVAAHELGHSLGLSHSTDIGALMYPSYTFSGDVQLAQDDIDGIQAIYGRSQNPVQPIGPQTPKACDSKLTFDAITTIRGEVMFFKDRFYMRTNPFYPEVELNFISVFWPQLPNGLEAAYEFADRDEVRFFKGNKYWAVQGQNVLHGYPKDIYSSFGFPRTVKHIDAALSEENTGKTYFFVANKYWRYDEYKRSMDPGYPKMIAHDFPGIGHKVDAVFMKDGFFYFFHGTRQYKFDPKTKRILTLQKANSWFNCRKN
# [2] = Half-life period for the activity is tested at pH 6.8; format: ADME
# Procedure, shortened: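 Inhibitor at 20 μM in 20 mM sodium phosphate, pH 6.8, held at 30 °C. Aliquots were injected every 3 h over 24 h onto C18 reverse-phase HPLC with a 5–60% acetonitrile gradient containing 0.1% TFA.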
# Chain of Stromelysin-1 (P08254 whole entry): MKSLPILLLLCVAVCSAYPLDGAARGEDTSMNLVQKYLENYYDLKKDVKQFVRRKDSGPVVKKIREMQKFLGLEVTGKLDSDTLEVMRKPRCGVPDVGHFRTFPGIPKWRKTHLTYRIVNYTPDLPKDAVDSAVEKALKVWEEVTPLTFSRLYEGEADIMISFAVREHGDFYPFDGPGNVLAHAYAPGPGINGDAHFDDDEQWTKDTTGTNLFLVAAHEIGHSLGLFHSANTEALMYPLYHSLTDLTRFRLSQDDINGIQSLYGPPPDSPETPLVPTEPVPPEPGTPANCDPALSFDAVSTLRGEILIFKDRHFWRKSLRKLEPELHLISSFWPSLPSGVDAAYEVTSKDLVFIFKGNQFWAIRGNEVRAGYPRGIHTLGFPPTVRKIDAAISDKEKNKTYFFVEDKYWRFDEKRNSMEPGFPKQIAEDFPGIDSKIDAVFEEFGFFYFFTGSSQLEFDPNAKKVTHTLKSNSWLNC
SMILES,IC50 (Stromelysin-1) [nM],IC50 [1] [nM],IC50 (Interstitial collagenase) [nM],half-life [2] [h]
CNC(=O)CNC(=O)[C@H](CC(C)C)N[C@H](CCN1C(=O)c2cc3ccccc3cc2C1=O)C(=O)O,> 10000,124,370,–
CC(C)C[C@@H](N[C@H](CCN1C(=O)c2cc3ccccc3cc2C1=O)C(=O)O)C(=O)NC(C)c1ccccc1 (stereo not given in full),4700,76,74,–
CNC(=O)[C@H](Cc1ccccc1)NC(=O)[C@H](CC(C)C)N[C@H](CCN1Cc2cc3ccccc3cc2C1=O)C(=O)O,7880,63,211,> 100
CC(C)C[C@H](N[C@H](CCN1C(=O)c2cc3ccccc3cc2C1=O)C(=O)O)C(=O)NC1CCCc2ccccc21 (stereo not given in full),2470,75,108,–
CNC(=O)[C@H](CC(C)C)N[C@H](CCN1C(=O)c2cc3ccccc3cc2C1=O)C(=O)O,> 10000,706,490,–
CC(C)C[C@H](N[C@H](CCN1C(=O)c2cc3ccccc3cc2C1=O)C(=O)O)C(=O)NCc1ccc(C(=O)O)cc1,178,74,56,–
CNC(=O)[C@H](Cc1ccccc1)NC(=O)[C@H](CC(C)C)N[C@H](CCN1C(=O)c2cc3ccc(OC)cc3cc2C1=O)C(=O)O,–,–,36,–
CC(C)C[C@H](N[C@H](CCN1C(=O)c2cc3ccccc3cc2C1=O)C(=O)O)C(=O)N(C)Cc1ccccc1,1160,57,37,–
CC(C)C[C@H](N[C@H](CCN1C(=O)c2cc3ccccc3cc2C1=O)C(=O)O)C(=O)N1CCN(C)CC1,1890,70,54,–
CC(C)C[C@H](N[C@H](CCN1C(=O)c2cc3ccccc3cc2C1=O)C(=O)O)C(=O)N1CCc2ccccc2C1,2190,88,84,–
CC(C)C[C@H](N[C@H](CCN1C(=O)c2cc3ccccc3cc2C1=O)C(=O)O)C(=O)Nc1ccccc1,12500,101,–,–
CNC(=O)[C@H](Cc1ccccc1)NC(=O)[C@H](CC(C)C)N[C@H](CCNC(=O)OCc1ccccc1)C(=O)O,3570,580,–,–
CNC(=O)[C@H](C)NC(=O)[C@H](CC(C)C)N[C@H](CCN1C(=O)c2cc3ccccc3cc2C1=O)C(=O)O,5630,69,86,–
CNC(=O)[C@H](Cc1ccccc1)NC(=O)[C@H](CC(C)C)N[C@H](CCN1C(=O)c2ccccc2C1=O)C(=O)O,5970,59,81,10
CC(C)C[C@H](N[C@H](CCN1C(=O)c2cc3ccccc3cc2C1=O)C(=O)O)C(=O)N(C)C,> 10000,82,86,–
CC(C)C[C@H](N[C@H](CCN1C(=O)c2cc3ccccc3cc2C1=O)C(=O)O)C(=O)N1CCCC1c1cccnc1 (stereo in doubt; 76),4080,70,164,–

# Further lines, results first:
IC50 (Stromelysin-1) [nM],IC50 [1] [nM],IC50 (Interstitial collagenase) [nM],half-life [2] [h],SMILES
481,27,152,–,CNC(=O)[C@H](CCCN=C(N)N)NC(=O)[C@H](CC(C)C)N[C@H](CCN1C(=O)c2cc3ccccc3cc2C1=O)C(=O)O
341,28,190,–,CNC(=O)[C@H](Cc1ccccc1)NC(=O)[C@H](CC(C)C)N[C@H](CCN1C(=O)c2cccc3c(Br)ccc(c23)C1=O)C(=O)O
–,5,12,15.5,CNC(=O)[C@H](Cc1ccccc1)NC(=O)[C@H](CC(C)C)N[C@H](CCN1C(=O)c2cc3c(cc2C1=O)OCO3)C(=O)O
> 10000,35,160,–,CC(C)C[C@H](N[C@H](CCN1C(=O)c2cc3ccccc3cc2C1=O)C(=O)O)C(=O)NCCc1ccccc1
518,7.5,22,1.7,CNC(=O)[C@H](Cc1ccccc1)NC(=O)[C@H](CC(C)C)N[C@H](CCN1C(=O)c2cc3ccccc3nc2C1=O)C(=O)O
1300,11,49,27,CNC(=O)[C@H](CC(C)C)NC(=O)[C@H](CC(C)C)N[C@H](CCN1C(=O)c2cc3ccccc3cc2C1=O)C(=O)O
309,36,139,–,CC(C)C[C@H](N[C@H](CCN1C(=O)c2cc3ccccc3cc2C1=O)C(=O)O)C(=O)NCc1cccnc1
121,13,44,37,CC(C)C[C@H](NC(=O)[C@H](CC(C)C)N[C@H](CCN1C(=O)c2cc3ccccc3cc2C1=O)C(=O)O)C(=O)NCCN1CCOCC1
2340,49,488,> 100,CNC(=O)[C@H](Cc1ccccc1)NC(=O)[C@H](CC(C)C)N[C@H](CCNC(=O)c1ccc2ccccc2c1)C(=O)O
91,5,20,29,CNC(=O)[C@H](Cc1ccccc1)NC(=O)[C@H](CC(C)C)N[C@H](CCN1C(=O)c2cc3ccccc3cc2C1=O)C(=O)O
965,12,51,–,CC(C)C[C@H](N[C@H](CCN1C(=O)c2cc3ccccc3cc2C1=O)C(=O)O)C(=O)NC(C)c1ccccc1 (stereo not given in full)
1480,15,41,–,CC(C)C[C@H](N[C@H](CCN1C(=O)c2cc3ccccc3cc2C1=O)C(=O)O)C(=O)NCc1cccc(F)c1
2980,30,270,–,CC(C)C[C@H](N[C@H](CCN1C(=O)c2cc3ccccc3cc2C1=O)C(=O)O)C(=O)NCc1nnn(C)n1
2170,4.8,38,1.7,CNC(=O)[C@H](Cc1ccccc1)NC(=O)[C@H](CC(C)C)N[C@H](CCn1c(=O)c2cc3c(=O)[nH]c(=O)c3cc2c1=O)C(=O)O
295,6.7,70,–,CC(C)C[C@H](N[C@H](CCN1C(=O)c2cc3ccccc3cc2C1=O)C(=O)O)C(=O)NCc1ccc(S(N)(=O)=O)cc1
631,14,19,–,CNC(=O)C(NC(=O)[C@H](CC(C)C)N[C@H](CCN1C(=O)c2cc3ccccc3cc2C1=O)C(=O)O)c1ccccc1 (stereo not given in full)
72,3.8,29,–,CNC(=O)[C@H](Cc1ccc(O)cc1)NC(=O)[C@H](CC(C)C)N[C@H](CCN1C(=O)c2cc3ccccc3cc2C1=O)C(=O)O
216,4.5,19,7.8,CNC(=O)[C@H](Cc1ccccc1)NC(=O)[C@H](CC(C)C)N[C@H](CCN1C(=O)c2ccc(-c3ccccc3)cc2C1=O)C(=O)O
1370,7.4,54,87,CNC(=O)[C@H](Cc1ccccc1)NC(=O)[C@H](CC(C)C)N[C@H](CCN1C(=O)c2cc3ccccc3c(OC)c2C1=O)C(=O)O
427,2.1,15,10.9,CCCOc1ccc2c(c1)C(=O)N(CC[C@@H](N[C@@H](CC(C)C)C(=O)N[C@@H](Cc1ccccc1)C(=O)NC)C(=O)O)C2=O
1520,32,87,–,CC(C)C[C@H](N[C@H](CCN1C(=O)c2cc3ccccc3cc2C1=O)C(=O)O)C(=O)NCc1ccccc1
1400,15,36,7.2,CNC(=O)[C@H](Cc1ccccc1)NC(=O)[C@H](CC(C)C)N[C@H](CCN1C(=O)c2cc3cccc(OC)c3cc2C1=O)C(=O)O
960,18,44,–,CC(C)C[C@H](N[C@H](CCN1C(=O)c2cc3ccccc3cc2C1=O)C(=O)O)C(=O)N1CCCC1c1cccnc1 (stereo in doubt; 75)
